Legend:
Format in all cases: functional
[1] = system: Cancer cell lines; assay: Potency index, ratio of 5-fluorouracil GI50 to compound GI50 for human prostate cancer cells
How it was run: (§1)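 GI50 for each cell line came from NCI panel testing over a 5-log dose range, with 5-fluorouracil tested alongside as the reference drug. The index relates the 5-fluorouracil GI50 to the compound GI50 within each tumour subpanel.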

[2] = Growth inhibition of human SN12C cells at 10 uM after 48 hrs by SRB assay relative to control; details: read-out: GI
How it was run: (§2)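 Primary screen across the full NCI 60 human tumour cell line panel, which covers nine tumour subpanels. A single dose of 10 μM was applied to each line, and growth was recorded for each cell line.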

[3] = Growth inhibition of human colon cancer cells after 48 hrs by SRB assay; details: Cancer cell lines
How it was run: (§3)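 Follow-up NCI panel testing over a 5-log dose range for each cell line. GI50, TGI and LC50 were monitored, with 5-fluorouracil run as the positive control. Values are grouped by tumour subpanel.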

[4] = Growth inhibition of human HCT116 cells at 10 uM after 48 hrs by SRB assay relative to control; details: HCT-116, 48 h, read-out: GI
How it was run: (§4)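 NCI 60-cell-line panel, nine tumor subpanels; compounds tested at a single dose of 10 μM in the primary screen.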

[5] = Growth inhibition of human Hs 578T cells at 10 uM after 48 hrs by SRB assay relative to control; details: read-out: GI; how it was run: as §4
[6] = Growth inhibition of human MALME-3M cells at 10 uM after 48 hrs by SRB assay relative to control; details: read-out: GI; how it was run: as §4
[7] = Growth inhibition of human NCI-322M cells at 10 uM after 48 hrs by SRB assay relative to control; details: read-out: GI; how it was run: as §4
[8] = Growth inhibition of human HCT15 cells at 10 uM after 48 hrs by SRB assay relative to control; details: HCT-15, 48 h, read-out: GI; how it was run: as §4
[9] = Growth inhibition of human MOLT4 cells at 10 uM after 48 hrs by SRB assay relative to control; details: MOLT-4, 48 h, read-out: GI; how it was run: as §4
[10] = Growth inhibition of human 786-0 cells at 10 uM after 48 hrs by SRB assay relative to control; details: 786-0, 48 h, read-out: GI; how it was run: as §4
[11] = Growth inhibition of human T47D cells at 10 uM after 48 hrs by SRB assay relative to control; details: read-out: GI; how it was run: as §2
[12] = Growth inhibition of human non-small cell lung cancer cells after 48 hrs by SRB assay; details: Cancer cell lines; how it was run: as §3
[13] = Growth inhibition of human NCI-H460 cells at 10 uM after 48 hrs by SRB assay relative to control; details: NCI-H460, 48 h, read-out: GI; how it was run: as §4
[14] = Growth inhibition of human RPMI8226 cells at 10 uM after 48 hrs by SRB assay relative to control; details: RPMI-8226, 48 h, read-out: GI; how it was run: as §4
[15] = Growth inhibition of human SF539 cells at 10 uM after 48 hrs by SRB assay relative to control; details: SF-539, 48 h, read-out: GI; how it was run: as §4
[16] = Growth inhibition of human SK-MEL-28 cells at 10 uM after 48 hrs by SRB assay relative to control; details: SK-MEL-28, 48 h, read-out: GI; how it was run: as §2
[17] = Growth inhibition of human OVCAR8 cells at 10 uM after 48 hrs by SRB assay relative to control; details: OVCAR-8, 48 h, read-out: GI; how it was run: as §4
[18] = Growth inhibition of human breast cancer cells after 48 hrs by SRB assay; details: Cancer cell lines; how it was run: as §3
[19] = Growth inhibition of human U251 cells at 10 uM after 48 hrs by SRB assay relative to control; details: U-251, 48 h, read-out: GI; how it was run: as §2
[20] = Growth inhibition of human melanoma cells after 48 hrs by SRB assay; details: Melanoma cell; how it was run: as §3
[21] = Growth inhibition of human COLO205 cells at 10 uM after 48 hrs by SRB assay relative to control; details: COLO 205, 48 h, read-out: GI; how it was run: as §4
[22] = Growth inhibition of human HCC2998 cells at 10 uM after 48 hrs by SRB assay relative to control; details: HCC 2998, 48 h, read-out: GI; how it was run: as §4
[23] = Growth inhibition of human SK-MEL-5 cells at 10 uM after 48 hrs by SRB assay relative to control; details: SK-MEL-5, 48 h, read-out: GI; how it was run: as §2
[24] = Growth inhibition of human ACHN cells at 10 uM after 48 hrs by SRB assay relative to control; details: read-out: GI; how it was run: as §4
[25] = Growth inhibition of human HT-29 cells at 10 uM after 48 hrs by SRB assay relative to control; details: HT-29, 48 h, read-out: GI; how it was run: as §4
[26] = system: Cancer cell lines; assay: Potency index, ratio of 5-fluorouracil GI50 to compound GI50 for human colon cancer cells; how it was run: as §1
[27] = Growth inhibition of human A549 cells at 10 uM after 48 hrs by SRB assay relative to control; details: A549, 48 h, read-out: GI; how it was run: as §4
[28] = Growth inhibition of human UO31 cells at 10 uM after 48 hrs by SRB assay relative to control; details: UO-31, 48 h, read-out: GI; how it was run: as §2
[29] = Growth inhibition of human OVCAR5 cells at 10 uM after 48 hrs by SRB assay relative to control; details: OVCAR-5, 48 h, read-out: GI; how it was run: as §4
[30] = system: Cancer cell lines; assay: Potency index, ratio of 5-fluorouracil GI50 to compound GI50 for human non-small cell lung cancer cells; how it was run: as §1
[31] = Growth inhibition of human SK-MEL-2 cells at 10 uM after 48 hrs by SRB assay relative to control; details: SK-MEL-2, 48 h, read-out: GI; how it was run: as §2
[32] = Growth inhibition of human UACC62 cells at 10 uM after 48 hrs by SRB assay relative to control; details: UACC-62, 48 h, read-out: GI; how it was run: as §2
[33] = Growth inhibition of human OVCAR4 cells at 10 uM after 48 hrs by SRB assay relative to control; details: OVCAR-4, 48 h, read-out: GI; how it was run: as §4
[34] = Growth inhibition of human IGROV1 cells at 10 uM after 48 hrs by SRB assay relative to control; details: IGROV-1, 48 h, read-out: GI; how it was run: as §4
[35] = Growth inhibition of human LOXIMVI cells at 10 uM after 48 hrs by SRB assay relative to control; details: LOX IMVI, read-out: GI; how it was run: as §4
[36] = Growth inhibition of human prostate cancer cells after 48 hrs by SRB assay; details: Cancer cell lines; how it was run: as §3
[37] = Growth inhibition of human K562 cells at 10 uM after 48 hrs by SRB assay relative to control; details: K562, 48 h, read-out: GI; how it was run: as §4

In the case of `COc1ccc(-n2c(SCc3cc(OC)c(OC)c(OC)c3)nc3ccc(C)cc3c2=O)cc1`, the RatioGI50 [1] is reported as 2 - 10, the inhibition of growth at 10 µM [2] is reported as 17.8% and the GI50 [3] is reported as 18.2 µM. The LC50 [3] was over 100 µM, the TGI [3] was over 100 µM and the inhibition of growth at 10 µM [4] was 65.1%. It also gave an inhibition of growth at 10 µM [5] of 22.3%, an inhibition of growth at 10 µM [6] of 40.4% and an inhibition of growth at 10 µM [7] of 19.7%. It also gave an inhibition of growth at 10 µM [8] of 66.4%, an inhibition of growth at 10 µM [9] of 44% and an inhibition of growth at 10 µM [10] of 15.9%. It also gave an inhibition of growth at 10 µM [11] of 32.2%, a GI50 [12] of 34.5 µM and an LC50 (concentration killing 50% of cells) [12] of over 100 µM. For the same compound, the TGI [12] was over 100 µM, the inhibition of growth at 10 µM [13] was 26.2% and the inhibition of growth at 10 µM [14] was under 10%. For the same compound, the inhibition of growth at 10 µM [15] was 22.3%, the inhibition of growth at 10 µM [16] was 26% and the inhibition of growth at 10 µM [17] was 15.8%. It also gave a GI50 [18] of 5.3 µM, an LC50 [18] of over 100 µM and a TGI [18] of 91.4 µM. For the same compound, the inhibition of growth at 10 µM [19] was 30.9%, the GI50 [20] was 19.7 µM and the LC50 [20] was over 100 µM. For the same compound, the TGI [20] was 89.4 µM, the inhibition of growth at 10 µM [21] was 67.3% and the inhibition of growth at 10 µM [22] was 24.3%. It also gave an inhibition of growth at 10 µM [23] of 45.2%, an inhibition of growth at 10 µM [24] of 33.3% and an inhibition of growth at 10 µM [25] of 78.1%. For the same compound, the RatioGI50 [26] was 2 - 10, the inhibition of growth at 10 µM [27] was 49% and the inhibition of growth at 10 µM [28] was 52.8%. For the same compound, the inhibition of growth at 10 µM [29] was 19.4%, the RatioGI50 [30] was 2 - 10 and the inhibition of growth at 10 µM [31] was 35.3%. It also gave an inhibition of growth at 10 µM [32] of 43.3%, an inhibition of growth at 10 µM [33] of 32.8% and an inhibition of growth at 10 µM [34] of 38%. It also gave an inhibition of growth at 10 µM [35] of 37%, a GI50 [36] of 52.8 µM and an LC50 (concentration killing 50% of cells) [36] of over 100 µM. It also gave a TGI [36] of over 100 µM and an inhibition of growth at 10 µM [37] of 83.1%.

In the case of `COc1ccccc1-n1c(SCc2cc(OC)c(OC)c(OC)c2)nc2ccc(Cl)cc2c1=O`, the RatioGI50 [1] is reported as 2 - 10, the inhibition of growth at 10 µM [2] is reported as 29.7% and the GI50 [3] is reported as 3.1 µM. It also gave an LC50 [3] of over 100 µM, a TGI [3] of over 100 µM and an inhibition of growth at 10 µM [4] of 78.9%. The inhibition of growth at 10 µM [5] was 60.4%, the inhibition of growth at 10 µM [6] was 67.1% and the inhibition of growth at 10 µM [7] was 44.9%. For the same compound, the inhibition of growth at 10 µM [8] was 72.2%, the inhibition of growth at 10 µM [9] was 84.7% and the inhibition of growth at 10 µM [10] was 49%. The inhibition of growth at 10 µM [11] was 56.1%, the GI50 [12] was 5.8 µM and the LC50 (concentration killing 50% of cells) [12] was over 100 µM. It also gave a TGI [12] of over 100 µM, an inhibition of growth at 10 µM [13] of 89.2% and an inhibition of growth at 10 µM [14] of 82.6%. It also gave an inhibition of growth at 10 µM [15] of 35.5%, an inhibition of growth at 10 µM [16] of 50.7% and an inhibition of growth at 10 µM [17] of 44.7%. For the same compound, the GI50 [18] was 3.5 µM, the LC50 [18] was over 100 µM and the TGI [18] was 84.8 µM. For the same compound, the inhibition of growth at 10 µM [19] was 74.5%, the GI50 [20] was 4.2 µM and the LC50 [20] was over 100 µM. For the same compound, the TGI [20] was 91.7 µM, the inhibition of growth at 10 µM [21] was 72% and the inhibition of growth at 10 µM [22] was 43.2%. It also gave an inhibition of growth at 10 µM [23] of 72.3%, an inhibition of growth at 10 µM [24] of 55.8% and an inhibition of growth at 10 µM [25] of 92.3%. For the same compound, the RatioGI50 [26] was 2 - 10, the inhibition of growth at 10 µM [27] was 68.9% and the inhibition of growth at 10 µM [28] was 57.4%. For the same compound, the inhibition of growth at 10 µM [29] was 46.7%, the RatioGI50 [30] was 2 - 10 and the inhibition of growth at 10 µM [31] was under 10%. It also gave an inhibition of growth at 10 µM [32] of 65.7%, an inhibition of growth at 10 µM [33] of 37% and an inhibition of growth at 10 µM [34] of 52.3%. For the same compound, the inhibition of growth at 10 µM [35] was 66.8%, the GI50 [36] was 5.9 µM and the LC50 (concentration killing 50% of cells) [36] was over 100 µM. It also gave a TGI [36] of over 100 µM and an inhibition of growth at 10 µM [37] of 87.3%.
